Compounds with a hit are over-represented: about 0.89% of the library has one in this group of screens.
HSV augment = HSV replication enhancement; HSV replication augmentation in cells, fold increase; maximum fold increase; 0.005% of 220,000 active; AID 1956; in the data active means maximum fold increase above about 1.5; tested in PC3 cells
MDM2 E3 inh = inhibitors of human Mdm2 E3 ubiquitin ligase; signal enhancement, % at 5 µM; cell-based MDM2 ubiquitination luciferase reporter, 2 h; 0 = plate control, 100 = twice control, blank-subtracted; Q00987; 0.11% of 210,000 active;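 active means signal enhancement of 30% or more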;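 further: luminescence tracks abundance of the self-degrading MDM2-luciferase fusion protein; higher signal means inhibition of MDM2 E3 ligase activity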
Target sequence (Q00987 whole entry, looked up, the tested form may be a part): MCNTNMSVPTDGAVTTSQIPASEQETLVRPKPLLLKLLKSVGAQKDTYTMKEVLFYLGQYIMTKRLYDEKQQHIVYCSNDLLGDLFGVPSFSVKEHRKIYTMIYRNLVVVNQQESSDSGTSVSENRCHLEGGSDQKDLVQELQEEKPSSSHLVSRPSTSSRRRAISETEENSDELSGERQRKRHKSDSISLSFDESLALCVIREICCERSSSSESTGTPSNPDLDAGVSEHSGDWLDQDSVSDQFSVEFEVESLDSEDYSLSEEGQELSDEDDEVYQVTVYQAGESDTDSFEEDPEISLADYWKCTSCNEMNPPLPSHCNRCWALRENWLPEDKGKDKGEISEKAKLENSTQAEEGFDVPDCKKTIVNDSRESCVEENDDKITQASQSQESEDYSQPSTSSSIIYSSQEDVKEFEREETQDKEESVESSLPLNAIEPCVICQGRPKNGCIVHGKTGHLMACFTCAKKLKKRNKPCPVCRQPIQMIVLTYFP
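Assay system: stable mammalian line carrying autodegrading MDM2–luciferase fusion reporter; amount: 2000 cells seeded into each well; buffer or medium: DMEM; benchmarks: plate control and blank wells; signal: luciferase luminescence; timing: 2 h compound exposure at 37 °C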
zVAD death inh = L929 zVAD cell death inhibition | L929 zVAD necroptosis rescue, ATP luminescence, 24 h; with zVAD 60 µM | AID 1377 | viability rescue, % at 10 µM | 0.38% of 220,000 active;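 active means activation, scaled between plate controls, above about 75%, limit read from the data; inactive means activation under that limit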
TNF necrop inh = inhibitors of TNF-alpha induced necroptosis in Jurkat FADD-/- cells; Jurkat FADD-/- TNF necroptosis rescue, ATP luminescence, 24 h; 0 = TNF only, 100 = no-TNF cells; activation (protection from cell death), % at 10 µM; 0.068% of 220,000 active; AID 463075;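 active means activation, meaning protection from cell death, of at least 50% relative to plate controls; inactive means activation below 50%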;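 further: necroptosis triggered by 40 ng/mL TNF-alpha added together with compound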
E-sel TNF inh = blocks E-selectin expression induced by TNF alpha. HUVEC TNFa-induced E-selectin immunofluorescence, high content. inhibition, % at 2 µM. 0.71% of 120,000 active. AID 1246;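 active means inhibition above the batch mean plus 3 SD, and confirmed as a hit on visual image review, cut at about 43% in these data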
Large screens that a line does not name were inactive.

CC(C)Cn1c(-c2cccs2)nc2ccccc21	E-sel TNF inh 84.8
CC(C)C(=O)Nc1ccc(-c2nc3cccnc3o2)cc1	E-sel TNF inh 83.7
O=C(Cn1cnc2ccccc2c1=O)NCCC(=O)N1CCN(Cc2ccccc2)CC1	MDM2 E3 inh 34.4
N#Cc1ccc[n+](CC(=O)c2ccc(NC(=O)c3ccccc3)cc2)c1	none (no result: E-sel TNF inh)
COc1cc(C(=O)Nc2ccc3c(c2)C(=O)c2ccccc2C3=O)cc(OC)c1OC	E-sel TNF inh 63.6
COc1ccc(/C=C(/NC(=O)c2ccco2)C(=O)N2CCc3ccccc32)cc1OC	none (no result: E-sel TNF inh)
N=C1S/C(=C\c2ccc(-c3cccc(Cl)c3)o2)C(=O)N1c1nccs1	MDM2 E3 inh 36.4
Cc1ccc(C(C)n2cc(C(=O)NCCN3CCN(C)CC3)nn2)cc1 (configuration not stated)	E-sel TNF inh 71.2
CCN(CC)S(=O)(=O)c1ccc(C)c(NC(=S)NC2CCCCC2)c1	none (no result: E-sel TNF inh)
Nc1nnc(-c2ccc(Cl)c([N+](=O)[O-])c2)s1	none
COc1ccccc1-n1c(N)c(C(=O)NCC2CCCO2)c2nc3ccccc3nc21 (configuration not stated)	none
CCN(CC)CC(=O)Nc1ccc2c(c1)Nc1ccccc1CC2	zVAD death inh 83.6 (no result: E-sel TNF inh)
CC(=O)c1cccc(NC(=O)Nc2cccnc2)c1	none
CCOC(=O)c1cc(-c2ccc(OC)cc2)nc2c1c(C)nn2CCC(N)=S	none (no result: E-sel TNF inh)
CC1CC1c1ccc(/C=C(\C#N)C(=O)Nc2ccc(Cl)cc2)o1 (configuration not stated)	E-sel TNF inh 63.6 (no result: HSV augment)
CCC(=O)n1nc(-c2ccc(Cl)cc2)nc1NCc1ccccc1	none
Cc1cc(C(=O)Nc2nc3c(s2)CCCC3)no1	E-sel TNF inh 40.3
Cc1cc(C(=O)Cn2nc(C(=O)O)c3ccccc3c2=O)c(C)n1-c1ccccc1	none (no result: E-sel TNF inh)
O=C(C1COc2ccccc2O1)N1CCCC1 (configuration not stated)	none
CC1=CCC2C(=O)N(c3ccccc3OC(=O)c3ccccc3F)C(=O)C2C1 (configuration not stated)	none (no result: E-sel TNF inh)
COc1ccc(CCNC(=O)COC(=O)CCC(=O)c2ccc(F)cc2)cc1	none (no result: E-sel TNF inh)
C/C(Cl)=C/CN1C(=O)C2C3C=CC(C3)C2C1=O (configuration not stated)	TNF necrop inh 67.9
COc1ccc(C2C(CC(=O)O)=C(O)C(=O)N2c2ccccc2)cc1 (configuration not stated)	MDM2 E3 inh 33.5 (no result: E-sel TNF inh)
CCOC(=O)C(C)Oc1cccc2c(=O)n(CC(=O)Nc3ccc(OCC)cc3)ccc12 (configuration not stated)	none
COc1ccccc1OCCSc1nc(C)c(Cc2ccccc2)c(=O)[nH]1	none (no result: MDM2 E3 inh, E-sel TNF inh)
CCOc1c(C)cc2[nH]c(CCC(=O)O)nc2c1C	E-sel TNF inh 96.1
Cc1ccccc1CS(=O)(=O)c1nnc([C@H](CC(C)C)NC(=O)OC(C)(C)C)o1	E-sel TNF inh 98.7
CSc1ccc(/C=N/NC(=O)c2ccccc2Cl)cc1	none (no result: MDM2 E3 inh, E-sel TNF inh)
COc1ccc(C(c2nnnn2Cc2ccccc2)N2CCN(c3nc4ccccc4s3)CC2)cc1 (configuration not stated)	E-sel TNF inh 68.9
COc1ccc(N2C(=O)CCC2(C#N)c2ccc(Br)cc2)cc1 (configuration not stated)	E-sel TNF inh 99.8
CCC/C=C(\CCC)C(NC(=O)c1ccc(C(F)(F)F)cc1)c1ccccc1 (configuration not stated)	none (no result: MDM2 E3 inh, zVAD death inh, TNF necrop inh, E-sel TNF inh)
CCCCCCOC(=O)/C=C/c1c(C)[nH]c(=O)[nH]c1=O	E-sel TNF inh 74.0
Cc1onc(-c2ccccc2)c1C(=O)Nc1nc2c(s1)CCCC2	none
COc1ccc(C(=O)Nc2ccc3c(c2)C(=O)c2ccccc2C3=O)cc1OC	none
O=C(C1COc2ccccc2O1)N1CCc2ccccc21 (configuration not stated)	TNF necrop inh 89.2 (no result: HSV augment, E-sel TNF inh)
Cc1cc2cc(C)c(SCC(=O)NCc3ccco3)nc2cc1C	MDM2 E3 inh 30.9 (no result: E-sel TNF inh)
CC1=CC(=Nc2c(C)n(C)n(-c3ccccc3)c2=O)C=C(C)C1=O	none (no result: E-sel TNF inh)
CCOC(=O)N1CCN(CC(=O)Nc2sc(CC)cc2C(=O)c2ccc(OC)cc2)CC1	none (no result: E-sel TNF inh)
CCCS(=O)(=O)c1nnnn1-c1cccc(OC)c1	E-sel TNF inh 98.4
Cc1cc(=O)[nH]n(CCO)c1=O	none (no result: E-sel TNF inh)
CCOC(=O)c1[nH]c(C)c(CCC(=O)O)c1C	none
Cc1nnsc1C(=O)NNc1c(Cl)cccc1Cl	TNF necrop inh 83.7 (no result: E-sel TNF inh)
CCN(CC)S(=O)(=O)c1ccc(N2CCOCC2)c(NC(=O)C2CCCO2)c1 (configuration not stated)	none (no result: MDM2 E3 inh, E-sel TNF inh)
CCOC(=O)C(C)Oc1cccc2c(=O)n(CC(=O)Nc3cccc(OC)c3)ccc12 (configuration not stated)	E-sel TNF inh 66.7
CN(C)CCN1C(=O)NC(C)(c2ccc([N+](=O)[O-])cc2)C1=O (configuration not stated)	none (no result: E-sel TNF inh)
CCC(C)(C)NC(=O)C(c1ccncc1)N(C(=O)c1sc(C)nc1C)c1ccc(C)cc1 (configuration not stated)	none (no result: E-sel TNF inh)
COc1ccc(N2CCN(C(=O)Cn3cnc4c(cnn4-c4ccc(C)cc4)c3=O)CC2)cc1	none (no result: E-sel TNF inh)
CC1CC1c1ccc(/C=C(\C#N)C(=O)Nc2ccccc2Cl)o1 (configuration not stated)	none (no result: HSV augment)
Cc1c(C(=O)N/N=C/c2ccc(O)c(Br)c2)sc(N)c1C#N	zVAD death inh 76.4 (no result: E-sel TNF inh)
COc1cc(/C=N/Nc2nc3ccccc3o2)cc(OC)c1O	none
O=C1c2cccc(OCC(=O)N3CCCc4ccccc43)c2CCN1Cc1ccc(Br)cc1	E-sel TNF inh 81.1
COc1cccc(-n2nc(C#N)c(Cl)cc2=O)c1	E-sel TNF inh 97.7
C=CCn1c(SCC(=O)Nc2ccccc2OC)nnc1-c1ccccn1	none
Cc1c(NC(=O)c2c(N)n(-c3ccccc3)c3nc4ccccc4nc23)c(=O)n(-c2ccccc2)n1C	E-sel TNF inh 76.5
CCO[C@@H]1OC(C(=O)NCc2ccccc2)=C[C@H](C2CCCCC2)[C@H]1CCCO	none (no result: MDM2 E3 inh, E-sel TNF inh)
COc1ccc2[nH]c(C(=O)O)c(CCNC(C)=O)c2c1	MDM2 E3 inh 40.0 (no result: HSV augment)
NCCCC[C@H]1CNC(=O)C(=O)N1CCc1cccc2ccccc12	none (no result: E-sel TNF inh)
CCn1c(SCC(=O)Nc2ccccc2OC)nnc1-c1cnccn1	E-sel TNF inh 62.0
Cc1ccc(S(=O)(=O)N(CC#N)CC#N)cc1	none (no result: E-sel TNF inh)
CCn1cc(C(=O)NCc2ccco2)c(=O)c2cc(S(=O)(=O)N3CCc4ccccc4C3)ccc21	E-sel TNF inh 100.0
CC(C)C(=O)n1nc(-c2cccnc2)nc1NCc1ccc(F)cc1	none (no result: E-sel TNF inh)
Cc1ccc(C(=O)NCC2CCCO2)cc1N1CCCC1=O (configuration not stated)	E-sel TNF inh 66.1
COC(C[C@@H]1O[C@H]1C(=O)COCc1ccccc1)OC	none (no result: MDM2 E3 inh, zVAD death inh, TNF necrop inh, E-sel TNF inh)
CC[C@@H](C)[C@H](NC(=O)OC(C)(C)C)c1nnc(S(=O)(=O)Cc2cc(C)ccc2C)o1	none
Cc1cc(C)cc(NC(=S)NC2CC3CCCC(C2)N3C2CC2)c1 (configuration not stated)	E-sel TNF inh 99.9
Cc1c(NC(=O)c2c(F)cccc2F)c(=O)n(-c2ccccc2)n1C	none
